The subject of experiment [1] is Human immunodeficiency virus 1. Briefly: Cytotoxic concentration against monocyte-derived macrophage infected by the HIV-1/Ba-L strain using neutral red staining assay. The format is functional. In short, it runs like this: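 Compound-exposed MDM, with drug renewed twice weekly, were checked microscopically during culture. At the end of culture they were stained with neutral red, and CC50 was calculated from the optical density values. The assay was repeated with cells from a second blood donor.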

The subject of experiment [2] is Human immunodeficiency virus 1. Briefly: Percent inhibition at 100 uM dose of HIV-1 replication using monocyte-derived macrophages infected by the HIV-1/Ba-L strain. The format is functional. In short, it runs like this: (§1)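 Human monocytes were elutriated from seronegative donor PBMC and differentiated 7 days into MDM in RPMI 1640 with 10% heat-inactivated FCS. 1 million MDM were pretreated 1 h with compound and infected with 10 000 TCID50 (0.01 moi) HIV-1/Ba-L, then washed at 24 h. Medium and drug were renewed twice weekly. Read-out was supernatant RT activity, with a second donor repeat; mean ± SD.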

The species entered for a further experiment is Oryctolagus cuniculus. Briefly: Inhibition of PAF-induced platelet aggregation was determined using platelet rich plasma (PRP) of New Zealand rabbits. The format is functional. Put shortly:
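Rabbit platelet-rich plasma was incubated and stirred with antagonist for 2 min, then challenged with 2.5 nM PAF. Antagonist solutions in EtOH spanned 10^-2 to 10^-7 M. Aggregation was followed by continuous light-transmission recording and compared with PAF alone. IC50 came from dose-response curves (5-6 determinations).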

The subject of experiment [3] is Human immunodeficiency virus 1. Briefly: Antiviral activity towards inhibition of HIV-1 replication using monocyte-derived macrophage infected by the HIV-1/Ba-L strain. The format is functional, organism-based. Put shortly: as §1
In experiment [4] the test system is Human immunodeficiency virus 1. Briefly: Percent inhibition at 10 uM dose of HIV-1 replication using monocyte-derived macrophage infected by the HIV-1/Ba-L strain. The format is functional. In short, it runs like this: as §1
For experiment [5], the system named is Human immunodeficiency virus 1. Briefly: Antiviral activity towards inhibition of replication of HIV-1-DAS infected monocyte-derived macrophage. The format is functional, organism-based.

We go through 16 molecules from ChEMBL document CHEMBL1133726, “Structure-activity relationships in platelet-activating factor (PAF). 10. From PAF antagonism to inhibition of HIV-1 replication” (J Med Chem, 2000).

As usually defined, the CC50 is the concentration giving 50% cytotoxicity. Higher therefore signals lower toxicity to the cells. What is called inhibition is the change of the read-out against control, counted positive when it falls. What is called IC50 is the concentration needed to halve the response being measured. For `COc1cc(C(=O)N2CCN(C(=O)c3cc(OC)c(OC)c(OC)c3)C(COC(=O)C(C)(C)C)C2)cc(OC)c1OC` (stereo not given), in experiment [1], the CC50 was more than 100 µM. For the same molecule, the inhibition at 100 µM in experiment [2] came to 25%. In addition, it took 0.1 µM to reach half-maximal inhibition in the experiment filed under Oryctolagus cuniculus (IC50).
For `CCCN(CCC)C(=O)OCC1CN(C(=O)c2cc(OC)c(OC)c(OC)c2)CCN1C(=O)c1cc(OC)c(OC)c(OC)c1` (stereo not given), in that order: more than 100 µM, 66% and 0.37 µM.
For `COc1cc(C(=O)N2CCN(C(=O)c3cc(OC)c(OC)c(OC)c3)C(COC(=O)NC(C)CC(C)C)C2)cc(OC)c1OC` (stereo not given), in that order: more than 100 µM, -2% and 0.28 µM.
The matching figures for `COc1cc(C(=O)N2CCN(C(=O)c3cc(OC)c(OC)c(OC)c3)C(COC(=O)NCC(C)(C)C)C2)cc(OC)c1OC` (stereo not given): more than 100 µM, 74% and 1 µM.
Molecule `COc1cc(C(=O)N2CCN(C(=O)c3cc(OC)c(OC)c(OC)c3)C(COC(=O)N3CCCC3)C2)cc(OC)c1OC` (stereo not given) yielded a CC50 in experiment [1] of more than 100 µM. Further, the values for the IC50 (in experiment [3]; in the experiment listed under Oryctolagus cuniculus) were more than 100 µM and 10 µM, respectively.
In turn, `CCC1CN(C(=O)c2cc(OC)c(OC)c(OC)c2)CCN1C(=O)c1cc(OC)c(OC)c(OC)c1` (stereo not given) registered a CC50 in experiment [1] of more than 100 µM. The IC50 amounted to 230 µM in experiment [3] and 0.46 µM in the experiment filed under Oryctolagus cuniculus.
The matching figures for `COc1cc(C(=O)N2CCN(C(=O)c3cc(OC)c(OC)c(OC)c3)C(C)C2)cc(OC)c1OC` (stereo not given): more than 100 µM, 66 µM and 0.56 µM.
`CCCCCCCCCCC1CN(C(=O)c2cc(OC)c(OC)c(OC)c2)CCN1C(=O)c1cc(OC)c(OC)c(OC)c1` (stereo not given) came in with a CC50 in experiment [1] of more than 50 µM. Further, in experiment [4], the inhibition at 10 µM was 40%. In the experiment listed under Oryctolagus cuniculus, this molecule returned an IC50 of 0.24 µM.
On to `COc1cc(C(=O)N2CCN(C(=O)c3cc(OC)c(OC)c(OC)c3)C(CNC(=O)C(C)(C)C)C2)cc(OC)c1OC` (stereo not given), for which the CC50 in experiment [1] was more than 100 µM. Moreover, the IC50 (in experiment [3]; in the experiment filed under Oryctolagus cuniculus) was more than 100 µM in each case.
Molecule `COc1cc(C(=O)N2CCN(C(=O)c3cc(OC)c(OC)c(OC)c3)C(COC(=O)N3CCCCC3)C2)cc(OC)c1OC` (stereo not given) registered a CC50 in experiment [1] of more than 100 µM. Further, the IC50 was 95 µM in experiment [3] and 0.08 µM in the experiment filed under Oryctolagus cuniculus.
The matching figures for `COc1cc(C(=O)N2CCN(C(=O)c3cc(OC)c(OC)c(OC)c3)CC2)cc(OC)c1OC`: more than 100 µM, more than 100 µM and 1.78 µM.
Take `COc1cc(C(=O)N2CCN(C(=O)c3cc(OC)c(OC)c(OC)c3)C(COC(=O)NC(C)(C)C)C2)cc(OC)c1OC` (stereo not given): the CC50 in experiment [1] is more than 100 µM. In addition, the inhibition at 100 µM in experiment [2] was 52%. In addition, in the experiment listed under Oryctolagus cuniculus, half-maximal inhibition (IC50) was put at 0.13 µM.
With `COc1cc(C(=O)N2CCN(C(=O)c3cc(OC)c(OC)c(OC)c3)C(CO)C2)cc(OC)c1OC` (stereo not given), the CC50 in experiment [1] was more than 100 µM. Further, the IC50 was more than 100 µM in experiment [3] and 1.27 µM in the experiment listed under Oryctolagus cuniculus.
Take `NC(=O)c1ccn2c1CS[C@@H]2c1cccnc1` (racemic) [DACOPAFANT]: the IC50 in the experiment filed under Oryctolagus cuniculus was found to be 16 µM.
`NC(=O)c1ccn2c1CS[C@@H]2c1cccnc1` [DACOPAFANT] came in with an IC50 in experiment [5] of 50 µM.
Molecule `CCN(CC)C(=O)OCC1CN(C(=O)c2cc(OC)c(OC)c(OC)c2)CCN1C(=O)c1cc(OC)c(OC)c(OC)c1` (stereo not given) [PMS-601] yielded a CC50 in experiment [1] of more than 1000 µM. For the same molecule, the IC50 in experiment [3] turned out to be 11 µM; in the experiment filed under Oryctolagus cuniculus it was 8 µM. The inhibition at 100 µM in experiment [2] worked out at 95%.
